High-throughput results as filed in PubChem BioAssay.
INS-1E rescue = INS-1E beta cell protection from cytokine death. protection from cytokine-induced ATP loss, % at 10 µM. AID 488910. actives 0.1% (n = 20,000). INS-1E cytokine-induced death, ATP luminescence, 48 h; normalised: neutral wells 0, positive control 100;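 active = mean replicate protection from cytokine-induced ATP loss at least 50% and at least 75% of replicates each reaching 50%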
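Assay system: INS-1E rat cells / Quantity: 8000 cells per well / Medium: RPMI without phenol red, 5% FBS / Probe or stimulus: three-cytokine cocktail (IFN-γ, TNF-α, IL-1β) / Dosing: one compound concentration, pin transfer / Timing: 48 h co-treatment, 10 min post-lysis read / Technique: CellTiter-Glo luminescence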
A1 apoptosis 2 = blocks A1, raising caspase activity; MEF A1-2A-BIM cells, caspase-Glo luminescence, 3 h; percent of clofoctol response, DMSO zero; caspase activation, % (no concentration beside the values); 24,000 tested, under 10 active; AID 2465; in the data active = caspase activation above about 5.9%
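Evaluation: Caspase-3/7 activity from luminescence increase | Assay system: A1-2A-BIM mouse embryonic fibroblasts | Quantity: 2500 MEF cells/well | Medium: RPMI-1640 plus 10% FBS | Detection: Caspase-Glo 3/7 luminescence, 1 h at room temperature | Dosing: 50 nL compound per well, pinned | Timing: Cells settled overnight, compound exposure 3 h at 37 °C, 5% CO2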
T cruzi HTS = inhibitors of intracellular Trypanosoma cruzi; actives 4.9% (n = 22,000); intracellular Trypanosoma cruzi in host cells, plate reader; activity score (inhibition), % at 5.01 µM; in the data active = activity score above about 55%;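 also: parasites and compound incubated about four days before reading; 0% = median of neutral control wells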
Starred values were filed as active, the others as inactive; · = no result shown. The full list was thinned out, with hits kept by preference.

SMILES | INS-1E rescue | A1 apoptosis 2 | T cruzi HTS
C[C@H]1CN([C@@H](C)CO)C(=O)c2cc(NS(=O)(=O)c3ccc(F)cc3)ccc2O[C@@H]1CN(C)Cc1ccc(Oc2ccccc2)cc1 | -16 | · | 69*
C[C@@H]1CN([C@@H](C)CO)C(=O)c2cc(NC(=O)Nc3ccc(F)cc3)ccc2O[C@@H](C)CCCCO[C@H]1CN(C)CC1CC1 | · | 1 | ·
C[C@@H]1CN([C@H](C)CO)C(=O)c2cccc(NC(=O)c3nc4ccccc4s3)c2O[C@@H]1CN(C)Cc1ccc2c(c1)OCO2 | -20 | 0 | -15
C[C@@H]1CN([C@H](C)CO)C(=O)c2cccc(NS(=O)(=O)c3ccc(Cl)cc3)c2O[C@H]1CN(C)Cc1ccc(-c2ccccc2)cc1 | -9 | · | 33
C[C@H]1CCCCO[C@H](CN(C)S(=O)(=O)c2ccc(Cl)cc2)[C@@H](C)CN([C@@H](C)CO)C(=O)c2cc(NC(=O)CCCN(C)C)ccc2O1 | · | -1 | ·
Cc1cc(C(=O)Nc2cccc3c2O[C@@H](CN(C)Cc2ccc(C(=O)Nc4ccccc4N)cc2)[C@@H](C)CN([C@H](C)CO)C3=O)n(C)n1 | -15 | · | 54
C[C@@H]1CN([C@@H](C)CO)C(=O)c2cc(NS(=O)(=O)c3ccccc3)ccc2O[C@H]1CN(C)Cc1ccncc1 | 1 | · | -4
C[C@H]1CN([C@@H](C)CO)C(=O)c2cccc(NC(=O)NC3CCCCC3)c2O[C@H]1CN(C)Cc1ccc(-c2ccccc2)cc1 | -19 | · | -29
C[C@@H]1CN([C@@H](C)CO)C(=O)Cc2cc(NC(=O)Nc3ccc(C(F)(F)F)cc3)ccc2O[C@H]1CN(C)C(=O)NC1CCCCC1 | · | -1 | ·
C[C@H]1CN([C@@H](C)CO)C(=O)Cc2cc(NC(=O)Nc3ccc(C(F)(F)F)cc3)ccc2O[C@@H]1CN(C)Cc1ccc(C(=O)O)cc1 | 5 | · | -27
Cc1ccc(/C=N/NC(=O)CCCCCC(=O)NO)o1 | 108* | · | 7
Cc1noc(C)c1S(=O)(=O)N(C)C[C@@H]1Oc2ccc(NS(=O)(=O)c3cn(C)cn3)cc2CC(=O)N([C@@H](C)CO)C[C@H]1C | · | -2 | ·
Cc1ccc(S(=O)(=O)N(C)C[C@H]2OCCCC[C@@H](C)Oc3ccc(NC(=O)Nc4ccc(C(F)(F)F)cc4)cc3C(=O)N([C@H](C)CO)C[C@@H]2C)cc1 | -61 | · | 64*
C[C@@H]1CN([C@H](C)CO)C(=O)Cc2cc(NC(=O)C3CCCCC3)ccc2O[C@H]1CN(C)Cc1ccc(C(F)(F)F)cc1 | -12 | · | 58*
C[C@@H]1CN([C@@H](C)CO)C(=O)Cc2cc(N(C)C)ccc2O[C@H]1CN(C)C(=O)Nc1cccc2ccccc12 | · | -2 | ·
C[C@H](CO)N1C[C@H](C)[C@H](CN(C)Cc2ccc(Oc3ccccc3)cc2)Oc2c(NC(=O)Nc3ccc4c(c3)OCO4)cccc2C1=O | -46 | -1 | 78*
O=C(N/N=C/c1ccccc1O)c1ccccc1O | -135 | · | 32
C[C@H]1CN([C@@H](C)CO)C(=O)Cc2cc(NC(=O)Nc3ccc(C(F)(F)F)cc3)ccc2O[C@H]1CN(C)Cc1ccc(Cl)c(Cl)c1 | -95 | 2 | 78*
CC(C)NC(=O)Nc1cccc2c1O[C@@H](CN(C)S(=O)(=O)c1ccccc1)[C@@H](C)CN([C@H](C)CO)C2=O | 15 | 0 | -7
C[C@H](CO)N1C[C@H](C)[C@H](CN(C)Cc2ccc(Oc3ccccc3)cc2)Oc2c(NC(=O)c3ccc(-c4nccs4)cc3)cccc2C1=O | -70 | · | 86*
C[C@@H]1CN([C@H](C)CO)C(=O)c2cccc(NC(=O)Nc3ccc4c(c3)OCO4)c2O[C@H]1CN(C)S(C)(=O)=O | 5 | -1 | 15
C[C@H](CO)N1C[C@H](C)[C@@H](CN(C)C(=O)Nc2ccccc2)Oc2ccc(NC(=O)Nc3ccc(F)cc3)cc2C1=O | 9 | -1 | -2
C[C@H]1CN([C@@H](C)CO)C(=O)Cc2cc(NC(=O)NC3CCCCC3)ccc2O[C@@H]1CN(C)Cc1ccc(C(=O)Nc2ccccc2N)cc1 | · | -1 | ·
COC(=O)C1=C/C(C)=C\C(C)N(Cc2ccc(OC)cc2)/C=C\1C(=O)OC (stereo not drawn) | · | -1 | ·
C[C@@H]1CN([C@H](C)CO)C(=O)Cc2cc(NC(=O)Nc3ccc4c(c3)OCO4)ccc2O[C@H]1CN(C)CC1CCCCC1 | -15 | 0 | 64*
SMILES | INS-1E rescue | A1 apoptosis 2 | T cruzi HTS
C[C@H]1CN([C@@H](C)CO)C(=O)Cc2cc(NC(=O)Nc3cccc4ccccc34)ccc2O[C@H]1CN(C)Cc1ccccc1 | -19 | 0 | 69*
C[C@@H]1CCCCO[C@H](CN(C)S(=O)(=O)c2ccc(Cl)cc2)[C@H](C)CN([C@H](C)CO)C(=O)c2cc(NS(=O)(=O)c3cn(C)cn3)ccc2O1 | · | 0 | ·
C[C@@H]1CN([C@@H](C)CO)C(=O)c2cccc(NC(=O)CCCCCC(=O)Nc3ccccc3N)c2O[C@H]1CN(C)Cc1ccccc1 | 19 | -1 | 72*
C[C@@H]1CN([C@H](C)CO)C(=O)Cc2cc(NC(=O)Nc3ccc(F)cc3)ccc2O[C@H]1CN(C)Cc1ccc2c(c1)OCO2 | -2 | 0 | 7
C[C@@H]1CN([C@H](C)CO)C(=O)c2cccc(NC(=O)C3CCCCC3)c2O[C@@H]1CN(C)Cc1ccc(-c2ccccc2)cc1 | -65 | · | 46
C[C@H](CO)N1C[C@H](C)[C@H](CN(C)Cc2ccc(C(F)(F)F)cc2)Oc2ccc(NS(=O)(=O)c3ccccc3)cc2C1=O | -19 | · | 66*
O=C(NO)c1ccc(C(=O)N/N=C/c2ccco2)cc1 | -4 | -1 | 4
C[C@@H]1CCCCO[C@@H](CN(C)Cc2ccc3c(c2)OCO3)[C@@H](C)CN([C@H](C)CO)C(=O)c2cc(NC(=O)Nc3ccc(C(F)(F)F)cc3)ccc2O1 | -16 | · | 65*
C[C@@H]1CCCCO[C@@H](CN(C)C(=O)Nc2ccc(F)cc2)[C@@H](C)CN([C@H](C)CO)C(=O)c2cc(NS(=O)(=O)c3ccc(Cl)cc3)ccc2O1 | -6 | 0 | 65*
C[C@@H]1CN([C@H](C)CO)C(=O)c2cc(NC(=O)c3ccncc3)ccc2O[C@@H](C)CCCCO[C@H]1CN(C)Cc1ccccc1 | · | 0 | ·
Cc1ccc(S(=O)(=O)Nc2ccc3c(c2)CC(=O)N([C@H](C)CO)C[C@@H](C)[C@H](CN(C)CC2CCCCC2)O3)cc1 | -6 | -1 | 85*
Cc1ccc(S(=O)(=O)Nc2ccc3c(c2)C(=O)N([C@@H](C)CO)C[C@H](C)[C@H](CN(C)C(=O)NC(C)C)O3)cc1 | · | -1 | ·
